Assay results as given in ChEMBL document CHEMBL1629557, “Development of intergenotypic chimeric replicons to determine the broad-spectrum antiviral activities of hepatitis C virus polymerase inhibitors” (Antimicrob Agents Chemother, 2008).
pEC50: −log10 of the molar value.

What was measured:
Hepatitis C virus [1] = test: Antiviral activity against Hepatitis C virus isolate Con1 infected in human Huh7.5 cells assessed as decrease in viral RNA replication after 3 days by hRLuc reporter gene assay; format: functional, organism-based, Hepacivirus hominis; conditions: Con1, Huh-7, 72 h
Summary of the method: (§1)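 Stable Huh7.5 replicon cell lines, kept in medium with 250 μg/ml G418, seeded at 2e4/well and settled 30 min. Compounds were added in half-log serial dilutions with solvent (compound-free) controls for 3 days at 37°C, then hRLuc activity was read. Fold change is EC50 relative to wild-type Con-1.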

Hepatitis C virus [2] = test: Antiviral activity against Hepatitis C virus genotype 1a H77 infected in human Huh7.5 cells assessed as decrease in viral RNA replication after 3 days by hRLuc reporter gene assay; format: functional, organism-based, Hepacivirus hominis; conditions: genotype 1a H77, Huh-7, 72 h; summary of the method: as §1
Hepatitis C virus [3] = test: Antiviral activity against Hepatitis C virus genotype 2a JFH1 infected in human Huh7.5 cells assessed as decrease in viral RNA replication after 3 days by hRLuc reporter gene assay; format: functional, organism-based, Hepacivirus hominis; conditions: JFH-1, Huh-7, 72 h; summary of the method: as §1
Hepatitis C virus [4] = test: Antiviral activity against Hepatitis C virus isolate Con1 transfected with NS5B polymerase of HCV genotype 2b in human Huh7.5 cells assessed as decrease in viral RNA replication after 3 days by hRLuc reporter gene assay; format: functional, organism-based, Hepacivirus hominis; conditions: Con1, Huh-7, 72 h; summary of the method: as §1
Hepatitis C virus [5] = test: Antiviral activity against Hepatitis C virus isolate Con1 transfected with NS5B polymerase of HCV genotype 3a infected in human Huh7.5 cells assessed as decrease in viral RNA replication after 3 days by hRLuc reporter gene assay; format: functional, organism-based, Hepacivirus hominis; conditions: Con1, Huh-7, 72 h; summary of the method: as §1
Hepatitis C virus [6] = test: Antiviral activity against Hepatitis C virus isolate Con1 transfected with NS5B polymerase of HCV genotype 4a infected in human Huh7.5 cells assessed as decrease in viral RNA replication after 3 days by hRLuc reporter gene assay; format: functional, organism-based, Hepacivirus hominis; conditions: Con1, Huh-7, 72 h; summary of the method: as §1
Hepatitis C virus [7] = test: Antiviral activity against Hepatitis C virus isolate Con1 transfected with NS5B polymerase of HCV genotype 5a infected in human Huh7.5 cells assessed as decrease in viral RNA replication after 3 days by hRLuc reporter gene assay; format: functional, organism-based, Hepacivirus hominis; conditions: Con1, Huh-7, 72 h; summary of the method: as §1
Hepatitis C virus [8] = test: Ratio of EC50 for wild-type Hepatitis C virus isolate Con1 to EC50 for Hepatitis C virus genotype 1a H77 in human Huh7.5 cells by hRLuc reporter gene assay; format: functional, Hepacivirus hominis, Huh-7; summary of the method: as §1
Hepatitis C virus [9] = test: Ratio of EC50 for wild-type Hepatitis C virus isolate Con1 to EC50 for Hepatitis C virus genotype 2a JFH1 in human Huh7.5 cells by hRLuc reporter gene assay; format: functional, Hepacivirus hominis, Huh-7; summary of the method: as §1
Hepatitis C virus [10] = test: Ratio of EC50 for wild-type Hepatitis C virus isolate Con1 to EC50 for Hepatitis C virus isolate Con1 transfected with NS5B polymerase of HCV genotype 2b in human Huh7.5 cells by hRLuc reporter gene assay; format: functional, Hepacivirus hominis, Huh-7; summary of the method: as §1
Hepatitis C virus [11] = test: Ratio of EC50 for wild-type Hepatitis C virus isolate Con1 to EC50 for Hepatitis C virus isolate Con1 transfected with NS5B polymerase of HCV genotype 3a in human Huh7.5 cells by hRLuc reporter gene assay; format: functional, Hepacivirus hominis, Huh-7; summary of the method: as §1
Hepatitis C virus [12] = test: Ratio of EC50 for wild-type Hepatitis C virus isolate Con1 to EC50 for Hepatitis C virus isolate Con1 transfected with NS5B polymerase of HCV genotype 4a in human Huh7.5 cells by hRLuc reporter gene assay; format: functional, Hepacivirus hominis, Huh-7; summary of the method: as §1
Hepatitis C virus [13] = test: Ratio of EC50 for wild-type Hepatitis C virus isolate Con1 to EC50 for Hepatitis C virus isolate Con1 transfected with NS5B polymerase of HCV genotype 5a in human Huh7.5 cells by hRLuc reporter gene assay; format: functional, Hepacivirus hominis, Huh-7; summary of the method: as §1
Hepatitis C virus [14] = test: Ratio of EC50 for wild-type Hepatitis C virus isolate Con1 to EC50 for Hepatitis C virus isolate Con1 with NS5B polymerase L419I mutant in human Huh7.5 cells by hRLuc reporter gene assay; format: functional, Hepacivirus hominis, Huh-7
Summary of the method: (§2)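 Transient assay: Huh7.5 cells electroporated with 10 μg in vitro replicon transcript at 220 V, seeded at 6 × 10^4 cells/well, and given 4 h recovery. Half-log serial compound dilutions with solvent controls were then added for 3 days at 37°C, and hRLuc luciferase was read. EC50 was taken as 50% of compound-free signal by nonlinear regression, as mean ± SD of 2–3 independent experiments. Fold change is relative to wild-type Con-1.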

Hepatitis C virus [15] = test: Ratio of EC50 for wild-type Hepatitis C virus isolate Con1 to EC50 for Hepatitis C virus isolate Con1 with NS5B polymerase I482L mutant in human Huh7.5 cells by hRLuc reporter gene assay; format: functional, Hepacivirus hominis, Huh-7; summary of the method: as §2
Hepatitis C virus [16] = test: Ratio of EC50 for wild-type Hepatitis C virus isolate Con1 to EC50 for Hepatitis C virus isolate Con1 with NS5B polymerase L419I and I482L mutant in human Huh7.5 cells by hRLuc reporter gene assay; format: functional, Hepacivirus hominis, Huh-7; summary of the method: as §2

Compound | pEC50 (Hepatitis C virus [1]) | pEC50 (Hepatitis C virus [2]) | pEC50 (Hepatitis C virus [3]) | pEC50 (Hepatitis C virus [4]) | pEC50 (Hepatitis C virus [5]) | pEC50 (Hepatitis C virus [6]) | pEC50 (Hepatitis C virus [7]) | fold change (FC) (Hepatitis C virus [8]) | fold change (FC) (Hepatitis C virus [9]) | fold change (FC) (Hepatitis C virus [10]) | fold change (FC) (Hepatitis C virus [11]) | fold change (FC) (Hepatitis C virus [12]) | fold change (FC) (Hepatitis C virus [13]) | fold change (FC) (Hepatitis C virus [14]) | fold change (FC) (Hepatitis C virus [15]) | fold change (FC) (Hepatitis C virus [16])
COc1ccc2c(O[C@@H]3C[C@H]4C(=O)N[C@@]5(C(=O)O)C[C@@H]5/C=C\CCCCC[C@H](NC(=O)OC(C)(C)C)C(=O)N4C3)cc(-c3ccccn3)nc2c1 [listing 1 of 2 here] | 8.18 | 7.70 | 6.13 | 7.59 | 7.66 | 7.28 | 7.64 |  |  |  |  |  |  |  |  | 
C[C@@]1(O)[C@H](O)[C@@H](CO)O[C@H]1n1ccc(N)nc1=O |  |  |  |  |  |  |  | 1 | 1 | 0.4 | 0.2 | 2 | 0.5 | 1 | 1 | 2
O=C(O)c1ccc2c(c1)nc(-c1ccc(OCc3cc(C(=O)N4CCC(O)CC4)ccc3-c3ccc(Cl)cc3)cc1F)n2C1CCCCC1 | 6.05 | 6.31 | 5.16 | 4.52 | 6.68 | 5.82 | 6.80 | 1 | 8 | 33 | 0.2 | 2 | 0.2 | 4 | 3 | 8
CNC(=O)c1c(-c2ccc(F)cc2)oc2cc(N(CCO)S(C)(=O)=O)c(C3CC3)cc12 [NESBUVIR] | 7.38 | 7.42 | 6.89 | 7.26 | 7.29 | 7.16 | 8.49 | 1 | 3 | 1 | 1 | 2 | 0.1 | 2 | 1 | 3
COc1ccc2c(O[C@@H]3C[C@H]4C(=O)N[C@@]5(C(=O)O)C[C@@H]5/C=C\CCCCC[C@H](NC(=O)OC(C)(C)C)C(=O)N4C3)cc(-c3ccccn3)nc2c1 [listing 2 of 2 here] |  |  |  |  |  |  |  | 3 | 112 | 4 | 3 | 8 | 3 |  |  | 
NC(=O)COc1ccc2c(c1)S(=O)(=O)N=C(c1c(O)c3ccccc3n(NC3CCC3)c1=O)N2 | 7.48 | 6.85 | < 4.49 | < 4.49 | < 4.49 | 4.60 | 5.30 | 4 | >970 | >970 | >970 | 758 | 152 | 0.2 | 0.5 | 0.2
CC(C)C#Cc1cc(N(C(=O)[C@H]2CC[C@H](C)CC2)C(C)C)c(C(=O)O)s1 | 7.60 | 7.70 | 5.21 | < 4.49 | < 4.49 | 5.66 | 6.70 | 1 | 244 | >1280 | >1280 | 88 | 8 | 326 | 201 | 2238
